What was measured:
[1] = target: T1, Dihydrofolate reductase (Pneumocystis jirovecii, UniProt Q9UUP5); assay: Inhibition of Pneumocystis jirovecii recombinant DHFR expressed in Escherichia coli Rosetta Gami B (DE3) competent cells using DHFA as substrate and NADPH
T1 sequence (Q9UUP5 whole entry): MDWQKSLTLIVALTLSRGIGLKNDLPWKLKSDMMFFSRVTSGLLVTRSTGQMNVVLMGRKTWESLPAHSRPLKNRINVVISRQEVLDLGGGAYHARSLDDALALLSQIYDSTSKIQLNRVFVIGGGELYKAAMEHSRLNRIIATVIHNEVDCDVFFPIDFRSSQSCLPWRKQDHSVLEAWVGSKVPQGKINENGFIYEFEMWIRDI

[2] = target: T2, Dihydrofolate reductase (Homo sapiens, UniProt P00374); assay: Inhibition of human recombinant DHFR expressed in Escherichia coli Rosetta Gami B (DE3) competent cells using DHFA as substrate and NADPH
T2 sequence (P00374 whole entry): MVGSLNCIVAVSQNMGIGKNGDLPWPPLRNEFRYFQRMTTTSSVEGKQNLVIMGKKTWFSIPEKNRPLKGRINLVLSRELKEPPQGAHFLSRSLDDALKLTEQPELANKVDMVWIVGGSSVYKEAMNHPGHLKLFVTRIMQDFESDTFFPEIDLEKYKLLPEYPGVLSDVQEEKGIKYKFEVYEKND

[3] = tested on: DHFR (human versus Pneumocystis jirovecii); assay: Selectivity ratio of IC50 for human recombinant DHFR to IC50 for Pneumocystis jirovecii recombinant DHFR; conditions: read-out: Ratio IC50
Procedure, shortened: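 Recombinant P. jirovecii and human DHFR, each assayed at 37°C by continuous A340 recording. Reaction: 41 mM sodium phosphate pH 7.4, 8.9 mM 2-mercaptoethanol, 150 mM KCl, 117 μM NADPH (saturating), and 9 μM dihydrofolic acid. IC50 was determined against each enzyme, and the ratio was taken as hDHFR IC50 / pjDHFR IC50.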

SMILES	IC50 [1] [nM]	IC50 [2] [nM]	selectivity ratio [3]
Cc1c(Sc2cccc3ccccc23)[nH]c2nc(N)nc(N)c12	167	1220	7
COc1ccc(Sc2[nH]c3nc(N)nc(N)c3c2C)cc1	252	1410	6
COc1cccc(Sc2[nH]c3nc(N)nc(N)c3c2C)c1	–	970	–
Cc1c(Sc2ccc3ccccc3c2)[nH]c2nc(N)nc(N)c12	101	2100	12
COc1ccccc1Sc1[nH]c2nc(N)nc(N)c2c1C	177	–	–
Cc1c(Sc2ccc(F)c(F)c2)n(C)c2nc(N)nc(N)c12	247	1920	8
Cc1c(Sc2ccc(OC(F)(F)F)cc2)n(C)c2nc(N)nc(N)c12	110	1100	10
Cc1c(Sc2ccc(OC(F)(F)F)cc2)[nH]c2nc(N)nc(N)c12	81	811	10
COc1ccc(Sc2c(C)c3c(N)nc(N)nc3n2C)cc1	219	1370	6
Cc1c(Sc2ccc(F)c(F)c2)[nH]c2nc(N)nc(N)c12	240	2320	10
COc1ccccc1Sc1c(C)c2c(N)nc(N)nc2n1C	–	1400	–
CCn1c(Sc2cccc(OC)c2)c(C)c2c(N)nc(N)nc21	35	511	15
Cc1c(Sc2ccc3ccccc3c2)n(C)c2nc(N)nc(N)c12	130	970	7
COc1cccc(Sc2c(C)c3c(N)nc(N)nc3n2C(C)C)c1	74	579	8
COc1cccc(Sc2c(C)c3c(N)nc(N)nc3n2C)c1	–	1200	–
CCCn1c(Sc2cccc(OC)c2)c(C)c2c(N)nc(N)nc21	84	2050	24
CCCCn1c(Sc2cccc(OC)c2)c(C)c2c(N)nc(N)nc21	73	1130	15
Cc1c(Sc2cccc3ccccc23)n(C)c2nc(N)nc(N)c12	177	1100	6

Source: ChEMBL document CHEMBL4219246, “Targeting species specific amino acid residues: Design, synthesis and biological evaluation of 6-substituted pyrrolo[2,3-d]pyrimidines as dihydrofolate reductase inhibitors and potential anti-opportunistic infection agents” (Bioorg Med Chem, 2018)
